Experimental data from ChEMBL document CHEMBL1671680, “Pradimicin S, a highly soluble nonpeptidic small-size carbohydrate-binding antibiotic, is an anti-HIV drug lead for both microbicidal and systemic use” (Antimicrob Agents Chemother, 2010).
In brackets after ≈: the same amount, converted by molar mass. Activity calls are given as the source filed them. No cut-off for these calls is given here.

Experiments:
[1] = Cytotoxicity against human Caco2 cells after 3 to 4 days; assay type: cell-based; conditions: Caco-2 cells
Method in brief: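 Cells seeded at 20,000–75,000 per well with compound dilutions, incubated 3–4 days at 37°C, and counted on a Coulter particle counter; CC50 is the concentration inhibiting proliferation by 50%.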

[2] = Aqueous solubility of the compound; assay type: physicochemical; conditions: aqueous medium; read-out: Activity
[3] = system: Human immunodeficiency virus 1; assay: Antiviral activity against R5 tropic HIV-1 clade G isolate BCF-DIOUM infected in human PBMC assessed as inhibition of viral replication […] by ELISA; assay type: functional, organism-based; conditions: Human immunodeficiency virus 1, clade G isolate BCF-DIOUM
Method in brief: (§1)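 PBMCs from healthy donors were stimulated with PHA (2 μg/ml) for 3 days, then seeded at 0.5 × 10^6 cells/well in RPMI 1640 with 10% FCS, IL-2 (25 U/ml) and compound. Virus was added at a final 250 pg p24/ml. Supernatant was taken at day 12 for p24 antigen ELISA.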

PBMC [4] = assay: Cytotoxicity against human PBMC cells at 50 uM after 7 days; assay type: cell-based; conditions: 168 h
[5] = Cytotoxicity against human MT4 cells after 7 days by trypan blue staining; assay type: cell-based
PBMC [6] = assay: Immunostimulatory activity against human PBMC assessed as suppression of IL-9 production at 22 uM after 72 hrs; assay type: functional
Method in brief: (§2)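 Unstimulated PBMCs and PHA-blasts from three donors, in three independent experiments, cultured with test compound at 20 μg/ml (21 or 22 μM). Supernatants collected after 72 h. The cytokine profile was read on a Bio-Plex 27-plex human cytokine bead immunoassay, using beads coupled to cytokine-specific monoclonal antibodies and run per the kit instructions.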

[7] = system: Human immunodeficiency virus 1; assay: Ratio of EC90 to EC50 for R5 tropic HIV-1 clade B isolate US2 infected in human PBMC; assay type: functional
Method in brief: (§3)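 PBMCs from healthy donors were PHA-stimulated (2 μg/ml, 3 days, 37°C), then seeded at 0.5 × 10^6 per well with compound dilutions in RPMI 1640 with 10% FCS and IL-2 (25 U/ml). Virus was added at 250 pg p24 or p27/ml final. On day 12, supernatant HIV-1 p24 or HIV-2 p27 was measured by ELISA, giving EC50 and EC90.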

[8] = Aqueous solubility of the compound at physiological pH; assay type: physicochemical; conditions: aqueous medium
[9] = Cytotoxicity against mouse L1210 cells after 3 to 4 days; assay type: cell-based
PBMC [10] = assay: Immunostimulatory activity against human PBMC assessed as IL1-beta production at 21 uM after 72 hrs; assay type: functional, cell-based; method in brief: as §2
[11] = system: Human immunodeficiency virus 1; assay: Antiviral activity against X4 tropic HIV-1 3B infected in human Raji cells expressing DC-SIGN gene assessed as inhibition of virus capture by Raji cells after 60 mins by ELISA; assay type: functional, organism-based; conditions: Human immunodeficiency virus 1, 3B, 1 h
PBMC [12] = assay: Immunostimulatory activity against human PBMC assessed as IL-12 production at 21 uM after 72 hrs; assay type: functional, cell-based; method in brief: as §2
[13] = system: Human immunodeficiency virus 1; assay: Ratio of EC90 to EC50 for X4 tropic HIV-1 3B infected in human PBMC; assay type: functional; method in brief: as §3
[14] = system: Human immunodeficiency virus 1; assay: Ratio of EC90 to EC50 for R5 tropic HIV-1 clade C isolate ETH2220 infected in human PBMC; assay type: functional; method in brief: as §3
[15] = system: Human immunodeficiency virus 1; assay: Antiviral activity against R5 tropic HIV-1 clade B isolate US2 infected in human PBMC assessed as inhibition of viral replication […] by ELISA; assay type: functional, organism-based; conditions: Human immunodeficiency virus 1, clade B isolate US2; method in brief: as §1
[16] = system: Human immunodeficiency virus 1; assay: Ratio of EC90 to EC50 for X4 tropic HIV-1 clade D isolate UG270 infected in human PBMC; assay type: functional; method in brief: as §3
PBMC [17] = assay: Immunostimulatory activity against human PBMC assessed as suppression of IL-4 production at 22 uM after 72 hrs; assay type: functional; method in brief: as §2
[18] = Cytotoxicity against human PBMC after 7 days by trypan blue staining; assay type: cell-based
[19] = system: Human immunodeficiency virus 1; assay: Antiviral activity against R5 tropic HIV-1 clade C isolate ETH2220 infected in human PBMC assessed as inhibition of viral replication after 12 days by ELISA; conditions: Human immunodeficiency virus 1, clade C isolate ETH2220, 12 days
PBMC [20] = assay: Immunostimulatory activity against human PBMC assessed as IL-1ra production at 21 uM after 72 hrs; assay type: functional, cell-based; method in brief: as §2
[21] = system: Human immunodeficiency virus 1; assay: Antiviral activity against R5 tropic HIV-1 Bal infected in human Raji cells expressing DC-SIGN gene assessed as inhibition of virus capture by Raji cells after 60 mins by ELISA; assay type: functional, organism-based; conditions: Human immunodeficiency virus 1, Bal, 1 h
[22] = system: Human immunodeficiency virus 1; assay: Antiviral activity against X4 tropic HIV-1 3B infected in human Raji cells expressing DC-SIGN gene assessed as prevention of syncytium formation between persistently HIV-1 3B-infected Raji cells and uninfected human C8166 cells after 36 to 42 hrs by microscopic analysis; assay type: functional, organism-based; conditions: Human immunodeficiency virus 1, 3B
Method in brief: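 Raji/DC-SIGN cells exposed 60 min to HIV-1 IIIB (2.2 × 10^6 pg/ml p24), washed by two centrifugations, then plated with compound dilutions and C8166 cells (10^7/ml, 50 μl); cocultures at 37°C scored microscopically for syncytia at ~36–48 h.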

[23] = system: Human immunodeficiency virus 1; assay: Antiviral activity against X4 tropic HIV-1 group O isolate BCF06 infected in human PBMC assessed as inhibition of viral replication […] by ELISA; assay type: functional, organism-based; conditions: Human immunodeficiency virus 1, group O isolate BCF06; method in brief: as §1
[24] = system: Human immunodeficiency virus 1; assay: Ratio of kd for HIV-1 HXB2 gp41 to kd for 3B gp120
[25] = system: Human immunodeficiency virus 1; assay: Ratio of EC50 for compound pretreated HIV-1 3B isolate 42 harboring gp120 mutant infected in human CEM cells to EC50 for HIV-1 3B expressing wild type gp120; assay type: functional, CCRF-CEM
[26] = system: Human immunodeficiency virus 1; assay: Ratio of ka for HIV-1 3B gp120 to ka for HIV-1 HXB2 gp41
[27] = system: Human immunodeficiency virus 1; assay: Antiviral activity against HIV-1 3B cells infected in human PBMC cells assessed as inhibition of virus-induced cytopathicity after 3 to 4 days by microscopic analysis; assay type: functional, organism-based; conditions: Human immunodeficiency virus 1, 3B
[28] = system: Human immunodeficiency virus 1; assay: Ratio of KD for HIV-1 HXB2 gp41 to KD for HIV-1 3B gp120
Method in brief: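 SPR was run at 25°C. HIV-1 IIIB gp120 (CHO-derived, 122 RU) and HXB2 gp41 (Pichia-derived, 58 RU) were amine-coupled to a CM5 chip. Compound (2.5–40 μM, 2-fold steps) in HBS-P pH 7.4 with 10 mM CaCl2 was injected for 2 min at 45 μl/min, and dissociation was followed for 6 min. Apparent ka, kd and KD came from a 1:1 model fit of the three lowest concentrations.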

PBMC [29] = assay: Cytotoxicity against human PBMC cells at 500 uM after 7 days; assay type: cell-based; conditions: 168 h
Method in brief: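 Mock-infected PHA-stimulated PBMC exposed to compound in RPMI 1640 with 10% FCS and IL-2 (25 U/ml); viability measured by trypan blue staining at day 7.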

[30] = Chemical stability of the compound in PBS solution at 50 degC after 4 days by HPLC; assay type: physicochemical; conditions: buffer, 96 h
Method in brief: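 1 mM compound held 4 days in PBS at 50°C, or in 7 mM sodium phosphate pH 4.0 at room temperature; then analysed by reverse-phase HPLC (phosphate/heptanesulfonate pH 3.2 buffer–acetonitrile gradient, 1 ml/min).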

SMILES | CC50 [1] | EC50 [3] | fold change (FC) (PBMC [6]) | Ratio [7] | CC50 [9] | Activity (PBMC [10]) | IC50 [11] | Activity (PBMC [12]) | Ratio [13] | Ratio [14] | EC50 [15] | Ratio [16] | fold change (FC) (PBMC [17]) | EC50 [19] | Activity (PBMC [20]) | IC50 [21] | EC50 [22] | EC50 [23] | other results
CN[C@@H]1[C@H](O[C@@H]2OC[C@@H](O)[C@H](O)[C@H]2O)[C@@H](O)[C@H](O[C@H]2c3cc(C)c(C(=O)N[C@H](C)C(=O)O)c(O)c3-c3c(cc4c(c3O)C(=O)c3cc(OC)cc(O)c3C4=O)[C@@H]2O)O[C@@H]1C [PRADIMICIN A] | > 50 µM | 6.7 µM | 2 | 2 | > 50 µM | inactive | 3.5 µM | inactive | 2 | 2 | 6 µM | 2 | 2 | 10 µM | inactive | 17 µM | 5.4 µM | 1.6 µM | solubility [2]: 50 µM (≈ 42 µg/mL); Activity (PBMC [4]): > 95%; CC50 at 168 h [5]: > 50 µM; solubility [8]: > 20 µM; CC50 at 168 h [18]: > 50 µM
CN[C@@H]1[C@H](O[C@@H]2O[C@H](CO)[C@@H](O)[C@H](OS(=O)(=O)O)[C@H]2O)[C@@H](O)[C@H](O[C@H]2c3cc(C)c(C(=O)N[C@H](C)C(=O)O)c(O)c3-c3c(cc4c(c3O)C(=O)c3cc(OC)cc(O)c3C4=O)[C@@H]2O)O[C@@H]1C [PRADIMICIN S] | > 230 µM | 17 µM | 2 | 2 | > 230 µM | inactive | 11 µM | inactive | 2 | 2 | 11 µM | 2 | 2 | 17 µM | inactive | 21 µM | 5.1 µM | 4.4 µM | kd ratio [24]: 5; Ratio EC50 [25]: >=20; ka ratio [26]: 10; EC50 [27]: 8.5 µM; Ratio [28]: 30; Activity (PBMC [29]): > 95%; Stability [30]: Stable
